Screening results: PubChem BioAssay, Broad Institute
Hits are enriched below; roughly 2.2% of the tested compounds scored in any of these assays.
DENV2 CPE rescue: inhibitors of DENV2 cytopathic effect, primary screen, cell-based, plate reader, single concentration; DENV2-infected cells, cytopathic effect rescue; CPE inhibition, % at 9.99 µM; 350,000 compounds, 1.7% hits; AID 651640, 2012; in the data active means CPE inhibition above about 20%, passing the limit was not always enough; tested in BHK-21 cells;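 further: 0% = median of neutral control wells and 100% = median of positive control wells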
E-selectin induc: E-selectin induction in HUVECs, primary screen, imaging, HUVEC, immunofluorescence imaging, single point. 260,000 compounds, 0.37% hits. normalized: neutral wells 0, TNF-alpha wells 100. P16581. activation, % at 7.58 µM;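 active means mean E-selectin-positive cell signal at least 10% of the positive control, reached in at least 60% of replicates, without over 20% cell loss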
Target sequence (P16581 whole entry, looked up): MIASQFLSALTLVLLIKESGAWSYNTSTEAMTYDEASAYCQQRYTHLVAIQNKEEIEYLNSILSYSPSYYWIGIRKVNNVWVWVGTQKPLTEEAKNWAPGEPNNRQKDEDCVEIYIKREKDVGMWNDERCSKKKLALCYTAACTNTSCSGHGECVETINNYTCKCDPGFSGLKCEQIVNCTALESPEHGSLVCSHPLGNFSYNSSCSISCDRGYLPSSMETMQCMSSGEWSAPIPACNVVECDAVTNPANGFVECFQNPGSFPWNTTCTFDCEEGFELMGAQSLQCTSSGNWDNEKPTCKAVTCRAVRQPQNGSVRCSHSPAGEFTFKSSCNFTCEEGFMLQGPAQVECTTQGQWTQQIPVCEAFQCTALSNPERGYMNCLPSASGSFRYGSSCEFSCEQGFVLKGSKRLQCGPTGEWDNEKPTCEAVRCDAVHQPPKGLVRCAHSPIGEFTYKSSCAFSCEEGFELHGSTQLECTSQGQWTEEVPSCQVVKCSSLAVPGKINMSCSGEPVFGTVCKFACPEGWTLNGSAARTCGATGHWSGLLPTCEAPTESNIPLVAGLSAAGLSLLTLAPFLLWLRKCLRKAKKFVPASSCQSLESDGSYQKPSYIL
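assay system = HUVEC, human umbilical vein endothelial cells | input = 3,000 HUVEC seeded per well | medium = EGM-2 growth medium on 0.1% gelatin-coated wells | dosing = one compound dose added by pin transfer | signal = immunofluorescence imaging | read-out basis = % PE-positive cells | control set = TNF-alpha, DMSO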
Statin myotox sup: suppressors of statin myotoxicity in C2C12 myotubes, primary screen, cell-based, single point, plate reader. C2C12 myotubes + simvastatin, ATP luminescence, 48 h; scaled: DMSO 0, geranylgeraniol control 100. rescue of ATP level, % at 7.49 µM. 330,000 compounds, 0.78% hits. AID 602340, 2012;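 active means mean ATP rescue above about 67%, or every replicate alone reaching that limit, limit read from the data, passing the limit was not always enough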;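 further: myotubes were challenged with 10 µM simvastatin during compound exposure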
Active calls of the source: *; ? = inconclusive; nt = not tested or not shown.

SMILES | DENV2 CPE rescue | E-selectin induc | Statin myotox sup
CC(=O)N1[C@H](CO)[C@H](c2ccccc2)[C@H]1CN(CC1CCC1)C(=O)CN(C)C | -4 | 0 | 19
O=C(NCCCN1CCOCC1)[C@@H]1[C@@H](CO)[C@@H]2Cn3c(cccc3=O)[C@H]1N2C(=O)C1CCCCC1 | -7 | 0 | nt
c1ccc2c(c1)CNC1(CCCCC1)C2 | nt | nt | 107*
C[C@@H]1CN([C@H](C)CO)S(=O)(=O)c2ccc(-c3ccc(F)cc3)cc2O[C@@H]1CN(C)CC1CC1 | 13 | 92* | -10
C[C@H](CO)N1C[C@H](C)[C@@H](CN(C)Cc2ccc3c(c2)OCO3)OCCCC[C@H](C)Oc2ccc(NC(=O)Nc3cccc4ccccc34)cc2C1=O | -24 | 0 | -292
CNC(=S)N1CCC(C(=O)c2ccc(Cl)cc2)CC1 | 22* | 0 | 44
CC(O)(c1ccc(F)c(F)c1)c1nc(/C=C/c2ccc(C(F)(F)F)cc2)cs1 (centres undefined) | ? | 0 | 3
N#C[C@H]1[C@@H](c2ccc(/C=C/c3ccccc3)cc2)[C@@H](CO)N1C(=O)C1CCCC1 | 5 | 2 | -42
Cc1ccc(S(=O)(=O)Nc2ccc3c(c2)CC(=O)N([C@@H](C)CO)C[C@@H](C)[C@H](CN(C)Cc2ccc(Cl)c(Cl)c2)O3)cc1 | 19 | 0 | 74*
COc1ccc(S(=O)(=O)Nc2ccc3c(c2)C(=O)N([C@H](C)CO)C[C@H](C)[C@H](CN(C)C(=O)Nc2ccc4c(c2)OCO4)O3)cc1 | nt | 0 | nt
CCc1ccc(NC(=O)C2CCCN(S(=O)(=O)c3ccc4c(c3)CCCN4C(C)=O)C2)cc1 (centres undefined) | 3 | nt | 12
C[C@@H]1CN([C@@H](C)CO)C(=O)c2cccc(NC(=O)C3CCOCC3)c2O[C@@H]1CN(C)S(=O)(=O)c1cccs1 | -1 | 0 | -10
C[C@@H]1CN([C@@H](C)CO)C(=O)c2cc(NS(=O)(=O)c3cccs3)ccc2O[C@@H](C)CCCCO[C@H]1CN(C)S(=O)(=O)c1ccc(Cl)cc1 | -6 | 0 | nt
C[C@@H]1CN([C@H](C)CO)C(=O)c2cc(NC(=O)NC3CCCCC3)ccc2O[C@H]1CN(C)CC1CCCCC1 | -17 | nt | 2
C[C@@H]1CN([C@H](C)CO)C(=O)c2cccc(NC(=O)Nc3ccc(C(F)(F)F)cc3)c2O[C@H]1CN(C)Cc1ccncc1 | 5 | -10 | 16
O=C(NCCS(=O)(=O)N1CCN(c2ccccc2)CC1)C1CC1 | 104* | 4 | -1
O=C(C1CCOCC1)N1C[C@H]2[C@@H](c3ccccc31)[C@@H](CO)N2C(=O)Nc1cccc(F)c1 | -14 | 0 | -10
O=S(=O)(c1ccccc1F)N1CC[C@@H]2[C@@H](CO)Nc3ccc(-c4cccc(F)c4)cc3[C@@H]21 | -19 | -1 | -15
C[C@H](O)C#Cc1ccc2c(c1)O[C@@H](CN(C)C(=O)C1CC1)[C@@H](C)CN([C@H](C)CO)S2(=O)=O | -2 | 1 | -21
C[C@H](CO)N1C[C@H](C)[C@H](CN(C)Cc2ccc(Cl)c(Cl)c2)Oc2c(NS(=O)(=O)c3cccs3)cccc2C1=O | -13 | nt | -28
C[C@@H]1CN([C@H](C)CO)C(=O)CCCn2cc(nn2)CO[C@H]1CN(C)Cc1cccnc1 | -3 | 0 | 1
COc1ccc(S(=O)(=O)Nc2ccc3c(c2)C(=O)N([C@@H](C)CO)C[C@@H](C)[C@@H](CN(C)C(=O)Nc2ccc(C(F)(F)F)cc2)OCCCC[C@H](C)O3)cc1 | -6 | 0 | nt
O=[N+]([O-])c1ccc(Sc2cccc3cccnc23)c([N+](=O)[O-])c1 | nt | nt | 73*
C[C@H]1CN([C@@H](C)CO)C(=O)c2cccc(N(C)C)c2O[C@@H]1CN(C)S(=O)(=O)c1ccc(F)cc1 | -7 | nt | 3
O=C(C[C@H]1CC[C@H](NC(=O)Cc2ccccn2)[C@@H](CO)O1)NCCCN1CCOCC1 | -4 | 0 | 3
SMILES | DENV2 CPE rescue | E-selectin induc | Statin myotox sup
Cc1ccccc1-c1ccc2c(c1)O[C@@H](CN(C)C(=O)c1ccccn1)[C@@H](C)CN([C@@H](C)CO)S2(=O)=O | 10 | -3 | -4
C[C@@H]1CN([C@@H](C)CO)C(=O)c2cccc(NS(=O)(=O)c3ccc(F)cc3)c2O[C@@H]1CN(C)C(=O)Nc1ccc2c(c1)OCO2 | -7 | 1 | 53
CN(CC(=O)Nc1ccccc1Cl)C(=O)COC(=O)c1cccs1 | 57* | nt | 14
Cc1noc(C)c1S(=O)(=O)Nc1ccc2c(c1)C(=O)N([C@H](C)CO)C[C@H](C)[C@H](CN(C)C(=O)c1ccccc1)OCCCC[C@@H](C)O2 | -1 | 0 | nt
O=C([C@H]1[C@H](CO)[C@H]2Cn3c(cccc3=O)[C@@H]1N2CC1CCCC1)N1CCOCC1 | 23* | 0 | nt
O=C(Nc1ccc(-c2nc3ncccc3o2)cc1)c1ccc([N+](=O)[O-])o1 | -3 | 0 | 226*
C[C@@H]1CN([C@H](C)CO)C(=O)c2cc(NC(=O)NC3CCCCC3)ccc2O[C@H]1CN(C)Cc1ccncc1 | 7 | 0 | 11
COc1ccc(NC(=O)N2C[C@H]3[C@@H](c4ccccc42)[C@H](CO)N3C(=O)C2CC2)cc1 | 1 | 0 | -6
CCC(=O)N(C)C[C@H]1Oc2cc(C3=CCCCC3)ccc2S(=O)(=O)N([C@H](C)CO)C[C@@H]1C | nt | -1 | -3
CC(=O)N1[C@H](CO)[C@H](c2ccccc2)C12CN(C(=O)CN1CCOCC1)C2 | 83* | 0 | nt
C[C@@H]1CN([C@H](C)CO)C(=O)Cc2cc(NC(=O)Cc3ccccc3)ccc2O[C@H]1CN(C)Cc1ccc(Cl)c(Cl)c1 | 27* | -1 | 45
O=C1CCCC2=C1C(c1ccco1)Nc1ccc3ccccc3c12 (centres undefined) | nt | nt | 95*
CN1c2ccc(-c3ccc(F)cc3)cc2[C@H]2[C@H](CCN2C(=O)C2CCOCC2)[C@@H]1CO | -7 | 0 | -16
C[C@@H]1CCCCO[C@@H](CN(C)S(=O)(=O)c2cccs2)[C@H](C)CN([C@@H](C)CO)C(=O)c2cc(NS(=O)(=O)c3cn(C)cn3)ccc2O1 | -3 | nt | nt
C[C@H](CO)N1C[C@H](C)[C@H](CN(C)Cc2ccc(Oc3ccccc3)cc2)Oc2c(NS(=O)(=O)c3ccc(Cl)cc3)cccc2C1=O | -2 | 0 | 80*
C[C@@H]1CN([C@H](C)CO)C(=O)Cc2cc(NC(=O)Cc3cn(C)c4ccccc34)ccc2O[C@H]1CN(C)CC1CCCCC1 | 17 | 2 | 44
COCC(=O)Nc1ccc2c(c1)C(=O)N(C)[C@@H]1CC[C@H](CC(=O)OC)O[C@H]1CO2 | -1 | 0 | -4
COc1cc2ncnc(NCc3ccccc3)c2cc1OC | nt | nt | -22
COCCN(C(=S)Nc1cc(C)cc(C)c1)C(C)c1cccs1 (centres undefined) | -4 | 0 | nt
CCOC(=O)CCCCC(=O)c1[nH]c(=O)[nH]c1CSc1nc(C)cc(=O)[nH]1 | -1 | nt | 0
CCc1ccc2cc(F)cc(F)c2n1 | -4 | 0 | 3
CC1Cc2ccccc2N1S(=O)(=O)c1cnc(Cl)c(Br)c1 (centres undefined) | 65* | 2 | nt
C[C@H](CO)N1C[C@H](C)[C@@H](CN(C)CC2CC2)Oc2ccc(NS(=O)(=O)c3ccc(Cl)cc3)cc2CC1=O | 6 | 2 | -1
C[C@@H]1CN([C@@H](C)CO)C(=O)Cc2cc(NC(=O)NC3CCCCC3)ccc2O[C@H]1CN(C)CC1CC1 | 41* | -2 | -7
Cc1c(C(=O)NCCCN2CCOCC2)sc2nc(-c3ccccc3)cn12 | 87* | 0 | nt
C=C(C)C1CC=C(C)/C(=N/NC(=O)c2ccc(NC(=O)CC)cc2)C1 (centres undefined) | nt | nt | 119*
